According to publication PMC4818360 (Iranian Journal of Basic Medical Sciences, 2016):

Key:
[1] = DPPH free radical scavenging assay; details: methanolic solutions, 30 min, 517 nm, mean ± SD (n = 3)
In short: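 DPPH stock (60 μM in methanol), 1 ml, mixed with 1 ml of test compound or standard at 0.0125, 0.025, 0.05, 0.1 and 0.2 mg/ml. Shaken, left 30 min, then read at 517 nm. Scavenging % = (Ac−At)/Ac×100, where the control holds all reagents except the compound. BHT was the standard. IC50 came from logarithmic non-linear regression; three replicates.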

[2] = biological target: mushroom tyrosinase (EC 1.14.18.1) (Agaricus bisporus, UniProt C7FF04); assay: biochemical
Sequence of mushroom tyrosinase (EC 1.14.18.1) (C7FF04 1-392): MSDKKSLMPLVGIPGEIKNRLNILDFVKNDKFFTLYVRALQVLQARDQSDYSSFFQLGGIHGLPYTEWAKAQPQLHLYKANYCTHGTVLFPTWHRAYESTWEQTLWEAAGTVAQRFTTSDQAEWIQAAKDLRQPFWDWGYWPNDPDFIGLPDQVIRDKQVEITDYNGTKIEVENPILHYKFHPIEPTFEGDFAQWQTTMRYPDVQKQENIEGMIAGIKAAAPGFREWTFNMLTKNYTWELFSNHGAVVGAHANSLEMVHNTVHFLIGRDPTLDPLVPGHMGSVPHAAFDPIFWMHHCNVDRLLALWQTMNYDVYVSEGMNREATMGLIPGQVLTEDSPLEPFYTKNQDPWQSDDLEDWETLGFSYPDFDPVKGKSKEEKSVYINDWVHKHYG

[3] = Hydrogen peroxide scavenging assay; details: at 0.312 mg/ml, 20 min, 230 nm, mean ± SD (n = 3)
In short: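 H2O2 was made at 40 mM in saline phosphate buffer, pH 7.4, and its level checked at 230 nm. 100 μl of methanolic test compound or standard solution (0.312 mg/ml) went into 2 ml of H2O2 solution. A230 was read after 20 min against a blank of compound in buffer without H2O2. Scavenging % = (Ac−At)/Ac×100. BHT and gallic acid were standards; three replicates.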

Row | IC50 values for DPPH [1] | IC50 [2] | SMILES | H2O2 Scavenging [3]
1 | 44.62 ± 2.9 µg/mL | 617 ± 19 µM | COc1ccc(NCc2cc(=O)c(O)cn2C)cc1 [Compound 2, 5-Hydroxy-2-[(4-methoxyphenylamino)methyl]-1-methylpyridin-4(1H)-one] | 64.97±0.96%
2 |  |  | O=C(O)c1cc(O)c(O)c(O)c1 [Galic acid, gallic acid, reference compound] | 97.39±0.76%
3 | 25.17 ± 1.8 µg/mL | 217 ± 9 µM | O=c1cc(CNc2cccc([N+](=O)[O-])c2)[nH]cc1O [Compound 11, 5-Hydroxy-2-[(3-nitrophenylamino)methyl]pyridin-4(1H)-one] | 61.77±1.16%
4 | 49.19 ± 1.7 µg/mL |  | Cc1cc(C(C)(C)C)c(O)c(C(C)(C)C)c1 [BHT, Butylated hydroxyl toluene, reference compound] | 78.52±1.85%
5 | 34.38 ± 1.9 µg/mL | 404 ± 14 µM | Cn1cc(O)c(=O)cc1CNc1ccc(O)cc1 [Compound 3, 5-Hydroxy-2-[(4-hydroxyphenylamino)methyl]-1-methylpyridin-4(1H)-one] | 63.70±1.49%
